Reference: the RNAGym collection of RNA variant scans (doi:10.1126/science.aae0568)
Variants at the floor of the assay were thinned out.

B1: tRNA (parent)
chain: GUUCCGUUGGCGUAAUGGUAACGCGUCUCCCUCCUAAGGAGAAGACUGCGGGUUCGAGUCCCGUACGGAACG

Variants of: B1
Test: yeast fitness relative to wild type (ratio to wild type); higher = fitter; tRNA-Arg(CCU), competitive growth, 37 C, YPD
Summary of the method: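 Variants of the tRNA-Arg(CCU) gene were chemically synthesised with a 3% per-site mutation rate across 69 sites and placed at the native genomic locus in Saccharomyces cerevisiae. Six parallel replicates of the pooled strains were competed in YPD at 37°C for 24 hours, and gene amplicons from the start and end populations were read by 100-nucleotide paired-end sequencing. Darwinian fitness relative to wild type was derived from changes in genotype frequencies. Genotypes required ≥ 100 starting reads, and estimates < 0.5 were set to 0.5.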

Compared with GUUCCGUUGGCGUAAUGGUAAUGCGUCUCUCUCCUAGGGAGAAGACUGCGGGUUCGAGUCCCGUAUGGAACG [C22U C30U A37G C66U], GUUCCGUUGGCGUAAUGGUAAUGCAUCUCCAUCCUAAGGAGAAGACUGCGGGUUCGAGUCCCGUACGGAACG [C22U G25A C31A] is higher in yeast fitness: no more than 0.5 for the first, 0.728 for the second.

Compared with GUUCCGUUGGCGUAAUGGUAAUGCGUCUUCCUCCUAAGGAGAAGACUGCGGGUUCGAGUCCCGUACGGAACG [C22U C29U], GUUCCGUUGGCGUAAUGGUAAUGCGUCUCCCUCCUAAGGAGAAGACUGCGGGUUGGAGUCCCGUACGGAACG [C22U C55G] is lower in yeast fitness: 0.821 for the first, 0.578 for the second.

Compared with GUUCCGUUGGCGUAAUGGUAAUGCGUCUCCCUCCUAAGGAGAAGACUGCGGGUUUGAGUCCCGUACGGAACG [C22U C55U], GUUCCGUUGGCGUAAUGGUAAUGCAUCUCCCUCCUAAGGAGAAGACUGCGGGUCCGAGUCCCGUUCGGAACG [C22U G25A U54C A65U] is lower in yeast fitness: 0.686 for the first, 0.555 for the second.

Compared with GUUCCGUUGGCGUAAUGGUAAUGCCUCUCCCUCCUAAGGAGAAGACUGCGGGUUCGAGUCCUGUACGGAACG [C22U G25C C62U], GUUCCGUUGGCGUAAUGGUAAUGCGUCUCGCUCCUAAGGAGAAGACUGCAGGUUCGAGUCCCGUACGGAACG [C22U C30G G50A] is lower in yeast fitness: 0.67 for the first, no more than 0.5 for the second.

Going from GUUCCGUUGGCGUAAUGGUAAUGCGUCUCCCUCCUAAGGAGAAGAAUGCGGGUUCGAGUCCCGUACAGAACG [C22U C46A G67A] to GUUCCGUUGGCGUAAUGGUAAUGCGUCUCCGUCCUAAGGAGAUGACUGCGGGUUCGAGUACCGUACGGAACG [C22U C31G A43U C60A], the yeast fitness falls from 0.657 to no more than 0.5.

Compared with GUUCCGUUGGCGUAAUGGUAAUGCCUCUCCCUUCUAUGGAGAAGACUGCGGGUUCGAGUCCCGUACGGAACG [C22U G25C C33U A37U], GUUCCGUUGGCGUAAUGGUAAUGCGUCUCCCUUAUAACGAGAAGACUGCGGAUUCGAGUCCCGUACGGAACG [C22U C33U C34A G38C G52A] is higher in yeast fitness: no more than 0.5 for the first, 0.601 for the second.

Compared with GUUCCGUUGGCGUAAUGGUAAUGCAUCUCCCUCCUAAGGAGAAGACUGCGGGUUCGAGUCCCGUUCGGAACG [C22U G25A A65U], GUUCCGUUGGCGUAAUGGUAAUGCGUCUCCCUCCUAAGGAGAAGAGUGCGGGUUCGAGUCCCGUGCGGAACG [C22U C46G A65G] is lower in yeast fitness: 0.687 for the first, no more than 0.5 for the second.

Compared with GUUCCGUUGGCGUAAUGGUAAUGCGUCUCCCUCCUAACGAGAAGACUGCGGGUUCGAGUCCCGUUUGGAACG [C22U G38C A65U C66U], GUUCCGUUGGCGUAAUGGUAAUGCGUCUUCCUCCUAAGAAAAAGACUGCGGGUUCGAGUCCCGUACGGAACG [C22U C29U G39A G41A] is lower in yeast fitness: 0.547 for the first, no more than 0.5 for the second.

GUUCCGUUGGCGUAAUGGUAAUGCCUCCCCCUCCUGAGGAGAAGACUGCGAGUUCGAGUCCCGUACAGAACG [C22U G25C U28C A36G G51A G67A] and GUUCCGUUGGCGUAAUGGUAAUGCGUCUCCCUCCUAAGGAGAAGACUGCGGGUUCGAGUGCCGGACGGAACG [C22U C60G U64G] cannot be ordered by yeast fitness: no more than 0.5 for the first, no more than 0.5 for the second.

First: GUUCCGUUGGCGUAAUGGUAAUGCGUCUCCAUCCUAAGGAGAAGACUGCGGGUUCGAGUCCCGUACGGAACG [C22U C31A]
Second: GUUCCGUUGGCGUAAUGGUAAUGCGUCUCCCUCAUAAGGAGAAGACUGCGGGUUCGAGUCCCGUACGGAACG [C22U C34A]
The yeast fitness of the first is higher: 0.762 for the first, 0.641 for the second.

Going from GUUCCGUUGGCGUAAUGGUAAUGCGUCUCCCUCUUAAGGAGAAGACUGCGGGUUCGAGUCCCGUACGGAACG [C22U C34U] to GUUCCGUUGGCGUAAUGGUAAUGCAUCUCCCUCCUAAGGAGAAGACUGCGGGUUCGAGUCCCGUACGGAACG [C22U G25A], the yeast fitness rises from 0.665 to 0.849.

First: GUUCCGUUGGCGUAAUGGUAAUGCCUCUCCCUCCUAAGGAGAAGACUGCGGGUUCGAGUCCCGUACGGAACG [C22U G25C]
Second: GUUCCGUUGGCGUAAUGGUAAUGCGUCUCCCUCCUAAGGAGAAGAGUGGGGGUUCGAGUCCCGUACGGAACG [C22U C46G C49G]
The yeast fitness of the first is higher: 0.697 for the first, 0.564 for the second.

Compared with GUUCCGUUGGCGUAAUGGUAAUGCGUCUCCCUCCUAAGGAGAAGACUGCGGGUUUGAGUCCCGUGCGGAACG [C22U C55U A65G], GUUCCGUUGGCGUAAUGGUAAUGCGUCUCACUCCUAAGGAGAAGACUGAGGGUUAGAGUCCUGUAUGGAACG [C22U C30A C49A C55A C62U C66U] is higher in yeast fitness: no more than 0.5 for the first, 0.667 for the second.

GUUCCGUUGGCGUAAUGGUAAUGCGUCUCGCUCCUAAGGAGAAGACUGCGCGUUCUAGUCCCGUACGGAACG [C22U C30G G51C G56U] and GUUCCGUUGGCGUAAUGGUAAUGCGUCUCCCUCCUAACGAGAAGACUACGGGUUCGAGUCCCGUACGGAACG [C22U G38C G48A] cannot be ordered by yeast fitness: no more than 0.5 for the first, no more than 0.5 for the second.

Going from GUUCCGUUGGCGUAAUGGUAAUGCGUCUCUCUUCUAAGGAGAAGACAGCGGGUUCGAAUCCCGUCCGGAACG [C22U C30U C33U U47A G58A A65C] to GUUCCGUUGGCGUAAUGGUAAUGCGUCUCCCUCCUAAGGAGAAGAGUGCGGGUUAGAGUCCCGUAAGGAACG [C22U C46G C55A C66A], the yeast fitness rises from no more than 0.5 to 0.564.

First: GUUCCGUUGGCGUAAUGGUAAUGCGUCUCCCUCGUUAGGAGAAGACUGCGGGUUCGAGUCCCGUCCGGAACG [C22U C34G A36U A65C]
Second: GUUCCGUUGGCGUAAUGGUAAUGCGUCUCCGUCCUAAGGAGAAGACUGUGGGUUCGAGUCCCGUAUAGAACG [C22U C31G C49U C66U G67A]
The yeast fitness of the first is higher: 0.573 for the first, 0.563 for the second.

GUUCCGUUGGCGUAAUGGUAAUGCGUCUCCUUCCUAAGGAGAAGACGGCGGGUUCGAGUCCCGUACGGAACG [C22U C31U U47G] and GUUCCGUUGGCGUAAUGGUAAUGCGUCUCCCUCCUAAGGAGAAGACUGCGGGUUUGAGUCCCGUACCGAACG [C22U C55U G67C] cannot be ordered by yeast fitness: no more than 0.5 for the first, no more than 0.5 for the second.

Going from GUUCCGUUGGCGUAAUGGUAAUGCGUCUCCCUCCUAAAGAGAAGACUGCGGGUUCGAGUCCCGUACGAAACG [C22U G38A G68A] to GUUCCGUUGGCGUAAUGGUAAUGCCUCUCCUUCCUAAGGAGAAGACUGCGGGUUCGAGUCCCGUACGGAACG [C22U G25C C31U], the yeast fitness rises from 0.584 to 0.625.

GUUCCGUUGGCGUAAUGGUAAUACGUCUCCCUCCUAAGGAGAAGACUGCGGGUUCGAGUCCCGUACGGACCG [C22U G23A A70C] showed a yeast fitness of no more than 0.5.
